High-throughput results: PubChem BioAssay, several laboratories
PostGolgi ctrl: inhibits growth of the yeast control strain | efflux-deficient yeast background strain, growth absorbance A615, 16 h | inhibition, % at 10 µM | 98,000 compounds, 5% hits
tolC growth inh: growth inhibitors of E. coli BW25113 tolC mutant. OD615. growth inhibition, % at 10 µM (by protocol). 65,000 compounds, 2.2% hits;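 active = growth inhibition at or above a cutoff equal to the mean over every tested compound plus 3 SD, cut at about 60% in these data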;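 note: growth measured after 20 h incubation at 37 °C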
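System: E. coli ΔtolC::kan strain BW25113; Buffer or medium: LB broth supplemented with 50 µg/mL kanamycin; Compound: 10 µM final, single dose; Incubation: bacterial growth with compound for 20 h at 37 °C; Signal: A615 absorbance measurement; Evaluation: growth inhibition in percent.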
PLAP act: activates human placental alkaline phosphatase; P05187; purified PLAP enzyme, luminescent substrate read-out; hits give high values; activation fold at 20 µM; 96,000 compounds, 1.2% hits; in the data active = activation fold above about 2
Target sequence (P05187 whole entry, looked up): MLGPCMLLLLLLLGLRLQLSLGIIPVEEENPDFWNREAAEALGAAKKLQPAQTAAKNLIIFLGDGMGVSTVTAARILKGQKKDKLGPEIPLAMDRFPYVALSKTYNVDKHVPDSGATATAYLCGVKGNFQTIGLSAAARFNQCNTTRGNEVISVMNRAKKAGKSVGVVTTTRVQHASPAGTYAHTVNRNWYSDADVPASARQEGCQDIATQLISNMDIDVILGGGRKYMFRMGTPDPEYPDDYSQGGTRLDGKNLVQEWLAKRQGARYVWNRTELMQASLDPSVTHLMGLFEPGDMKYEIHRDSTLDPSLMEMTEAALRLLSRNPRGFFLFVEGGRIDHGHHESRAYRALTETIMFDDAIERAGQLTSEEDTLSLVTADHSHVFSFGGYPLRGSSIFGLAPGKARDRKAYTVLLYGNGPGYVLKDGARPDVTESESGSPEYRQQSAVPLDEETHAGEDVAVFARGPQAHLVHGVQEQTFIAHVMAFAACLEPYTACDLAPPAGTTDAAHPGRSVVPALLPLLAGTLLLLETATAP
PostGolgi yeast: growth inhibition of a yeast mutant, post-Golgi transport screen; post-Golgi transport phenotypic cell assay; inhibition, % at 10 µM; 98,000 compounds, 0.9% hits; AID 739;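 note: yeast cells grown in 1536-well plates; yeast grown about 18 h at 30C before absorbance read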
HePTP inhibitor: human HePTP phosphatase inhibition | recombinant HePTP phosphatase activity, OD absorbance | inhibition, % at 20 µM | 110,000 compounds, 0.64% hits | AID 521; in the data active = inhibition above about 50%;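 note: plate controls were vehicle for no effect and reference inhibitor for full effect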
Ecoli WT expand: growth inhibitors of E. coli BW25113 wild type | OD600 absorbance | growth inhibition, % at 100 µM | 98,000 compounds, 0.15% hits;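 active = growth inhibition above about 50% at one test dose, limit read from the data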;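 note: growth measured after 20 h incubation at 37 °C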
Starred values were filed as active, the others as inactive. Sampled rows, rich in hits. Any-hit rate of the full collection: about 5.4%. Cut-off read from the data, not from the text of the source, unless noted: active = inhibition above about 30%; inactive = the rest.

For Cc1ccc(Cn2c(SCC(C)C)nc3c2c(=O)n(C)c(=O)n3C)cc1 the results were PostGolgi ctrl 30, tolC growth inh 92*, PLAP act 1.1, PostGolgi yeast 35*, HePTP inhibitor 2 and Ecoli WT expand -11.
For COc1ccccc1N1C(=O)C(=Cc2cccn2C)C(=O)NC1=S the results were HePTP inhibitor 102*.
CCOc1cccc(Oc2ccc(C(F)(F)F)cn2)c1 was read as PostGolgi ctrl 34*, tolC growth inh -2, PLAP act 1, PostGolgi yeast 2, HePTP inhibitor 5 and Ecoli WT expand 8.
Screening COC(=O)C1=C(C)N(C)C(C)=C(C(=O)OC)C1c1ccc(SC)cc1 returned HePTP inhibitor 7.
CCOC(=O)C1CCN(c2nc3cc(OC)ccc3cc2C#N)CC1 was read as PostGolgi ctrl 16, tolC growth inh 75*, PLAP act 1.5, PostGolgi yeast 3, HePTP inhibitor 7 and Ecoli WT expand -8.
`CC(C)CCn1c(SCC(=O)N2CC(=O)Nc3ccccc32)nc2scc(-c3cccs3)c2c1=O` gave PostGolgi ctrl 7, PLAP act 1.2, PostGolgi yeast 3 and Ecoli WT expand -4.
For COc1ccc(C(C(=O)NC2CCCC2)N(C(=O)c2snc(-c3ccc(F)cc3)c2N)c2ccccc2)cc1 (stereo unspecified) the results were PostGolgi ctrl -7, PLAP act 0.9, PostGolgi yeast -13 and Ecoli WT expand -16.
Screening CCCN(CCC)C(=O)Cn1c2ccccc2c2nc(=O)cc(C)n21 returned PostGolgi ctrl 0, PLAP act 1.3, PostGolgi yeast 0 and Ecoli WT expand 1.
For COc1ccc(N(CC(=O)NCc2ccccc2)S(=O)(=O)c2c(C)nn(C)c2C)cc1 the results were PostGolgi ctrl 9, PLAP act 1.1, PostGolgi yeast 1 and Ecoli WT expand 0.
Screening CCn1c(SCC(=O)Nc2cc3oc4ccccc4c3cc2OC)nnc1-c1cccs1 returned PostGolgi ctrl 47*, tolC growth inh 17, PLAP act 1, PostGolgi yeast 0, HePTP inhibitor -6 and Ecoli WT expand -10.
`Cc1cc2n(n1)C(c1ccc(O)cc1)Nc1ccccc1-2` (stereo unspecified) gave PostGolgi ctrl 13, tolC growth inh 6, PLAP act 1, PostGolgi yeast 2, HePTP inhibitor 8 and Ecoli WT expand 4.
`S=C(Nc1ccccc1)Nc1nc2ccccc2n1CCOc1ccccc1` gave PostGolgi ctrl 32*, PLAP act 0.9, PostGolgi yeast -1 and Ecoli WT expand 11.
Screening Cc1c(Cc2ccccc2)sc(N)c1C(N)=O returned PostGolgi ctrl 38*, tolC growth inh 12, PLAP act 1.1, PostGolgi yeast 0, HePTP inhibitor 2 and Ecoli WT expand 7.
`COC(=O)C1=C(C)N(c2ccccc2F)C(=O)/C1=C\c1cccc(OC)c1` gave HePTP inhibitor -4.
Cc1ccc(NC(=O)Cn2nc([N+](=O)[O-])c(Br)c2C)cc1C was read as PostGolgi ctrl -1, PLAP act 1, PostGolgi yeast -5 and Ecoli WT expand -7.
Fc1ccc(Sc2cc(Cl)c(-c3ccccc3)nn2)cc1 was read as PostGolgi ctrl 39*, PLAP act 0.8, PostGolgi yeast -3 and Ecoli WT expand -8.
Cc1ccc2nsnc2c1NC(=O)c1cc2ccccc2o1 was read as HePTP inhibitor 7.
COCCN(CC(=O)NC1CCCCC1)C(=O)CSc1nc2ccccc2o1 was read as PostGolgi ctrl 8, tolC growth inh 4, PLAP act 0.9, PostGolgi yeast -4, HePTP inhibitor -1 and Ecoli WT expand 3.
Screening COc1ccccc1N(C(=O)NCc1ccccc1)C1=NCC(C)S1 (stereo unspecified) returned PostGolgi ctrl 48*, tolC growth inh 51, PLAP act 1.4, PostGolgi yeast -4, HePTP inhibitor 9 and Ecoli WT expand -2.
Cc1nn(C)c(C)c1S(=O)(=O)N(CC(=O)NCc1cccs1)c1ccc(C(C)C)cc1 was read as PostGolgi ctrl 0, tolC growth inh 6, PostGolgi yeast 3, HePTP inhibitor 2 and Ecoli WT expand 3.
Screening CCOC(=O)C1=NNC(C(=O)c2ccc(OC)cc2)C1c1ccccc1 (stereo unspecified) returned PostGolgi ctrl 11, PLAP act 1.2, PostGolgi yeast -3 and Ecoli WT expand 6.
Brc1ccc2[nH]c3c(N4CCc5ccccc5C4)ncnc3c2c1 was read as PostGolgi ctrl 76*, PLAP act 1.1, PostGolgi yeast 42* and Ecoli WT expand -19.
Screening O=C(Nc1ccc2c(c1)OCCO2)c1cc(-n2cnnc2)ccc1Cl returned PostGolgi ctrl 11, tolC growth inh -8, PLAP act 0.9, PostGolgi yeast -3, HePTP inhibitor 5 and Ecoli WT expand -1.
For CC(=O)c1cc(F)c(N2CCN(C(=O)c3ccccc3Br)CC2)cc1C the results were HePTP inhibitor -10.
For Cc1noc(C)c1CSc1nnc(-c2ccccc2)n1N the results were PostGolgi ctrl 0, PLAP act 0.9, PostGolgi yeast 4 and Ecoli WT expand 1.
Screening Cc1occc1-c1nnc(SCC(=O)Nc2nccs2)n1Cc1ccco1 returned PostGolgi ctrl 36*, tolC growth inh 1, PLAP act 1.1, PostGolgi yeast -4, HePTP inhibitor 3 and Ecoli WT expand 4.
N#CC1=C(N)OC2=C(C(=O)CCC2)C1c1ccc(OC(=O)N2CCOCC2)cc1 (stereo unspecified) was read as PostGolgi ctrl 38*, tolC growth inh -14, PLAP act 1.4, PostGolgi yeast -9, HePTP inhibitor 5 and Ecoli WT expand 3.
Nc1nnc(CC(=O)N/N=C/c2cc3c(cc2Br)OCO3)s1 was read as HePTP inhibitor 6.
`CC(=O)c1ccccc1Oc1nc(CN2CCOCC2)nc2scc(-c3cccs3)c12` gave PostGolgi ctrl 42*, tolC growth inh 11, PLAP act 1.7, PostGolgi yeast -3, HePTP inhibitor 12 and Ecoli WT expand -18.
For COCC(=O)Nc1ccc(-c2cn3cccnc3n2)cc1 the results were PostGolgi ctrl 25, tolC growth inh -15, PLAP act 1.2, PostGolgi yeast 13, HePTP inhibitor 7 and Ecoli WT expand 11.
For O=C(NCc1ccncc1)C12CC3CC(CC(C3)C1)C2 the results were PostGolgi ctrl 7, tolC growth inh -3, PLAP act 1, PostGolgi yeast -1, HePTP inhibitor 9 and Ecoli WT expand 2.
`CN1C(=O)/C(=C/C=C/c2ccco2)SC1=S` gave HePTP inhibitor 52*.
For Cc1c(NC(=O)Nc2cccc(Cl)c2)c(=O)n(-c2ccccc2)n1C the results were PostGolgi ctrl 37*, tolC growth inh 6, PLAP act 0.9, PostGolgi yeast -9, HePTP inhibitor 7 and Ecoli WT expand -2.
Screening O=C(NN=C1C2CC3CC(C2)CC1C3)c1cc(Cl)ccc1O returned PostGolgi ctrl -1, PLAP act 0.9, PostGolgi yeast 0 and Ecoli WT expand -5.
`CCc1nnc(NC(=O)c2cccc(OC)c2)s1` gave PostGolgi ctrl 17, tolC growth inh -5, PLAP act 1.1, PostGolgi yeast -1, HePTP inhibitor 3 and Ecoli WT expand 12.
